What was measured:
[1] = molecular target: MMP-2 (Homo sapiens, UniProt P08253); assay: In vitro MMP-2 inhibition, colorimetric kit; assay type: biochemical; settings: read-out: MMP-2 IC50
[2] = molecular target: MMP-9 (Homo sapiens, UniProt P14780); assay: In vitro MMP-9 inhibition, colorimetric kit; assay type: biochemical
[3] = system: Wi-38 cells; assay: MTT cytotoxicity on normal human fibroblasts; assay type: cell-based
Procedure, shortened: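 Normal human lung fibroblasts (Wi-38) were exposed to free s-triazine dendrimers and their conjugates, and viability was read by MTT assay. Safety was expressed as EC100 in μM, the concentration giving 100% growth of normal cells, as mean ± SEM of three measurements. Groups were compared by one-way ANOVA with Tukey's test at p < 0.05.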

[4] = system: MCF-7 cells; assay: MTT cytotoxicity on breast cancer cells; assay type: cell-based, human
Procedure, shortened: (§1)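 Test compounds (free s-triazine dendrimers and their quercetin, lactobionic acid and PEG conjugates) were screened by MTT assay against MCF-7 breast and HepG-2 hepatocellular carcinoma cells. IC50 values are reported in μM as mean ± SEM of three measurements. Differences were tested by one-way ANOVA with Tukey's test, with p < 0.05 taken as significant. SI was tabulated against Wi-38 values.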

[5] = system: HepG-2 cells; assay: MTT cytotoxicity on hepatocellular carcinoma cells; assay type: cell-based, human
Procedure, shortened: as §1

[6] = system: MCF-7 cells; assay: Flow cytometric annexin V/PI analysis of apoptosis; assay type: cell-based, human; settings: MCF-7, 72 h, mean ± SEM
[7] = system: HepG-2 cells; assay: Flow cytometric annexin V/PI analysis of apoptosis; assay type: cell-based, human; settings: HepG-2, 72 h, mean ± SEM
[8] = system: VEGF; assay: VEGF gene expression by quantitative real-time PCR; assay type: cell-based, human; settings: MCF-7, compared to untreated cells, mean ± SEM
[9] = system: VEGF; assay: VEGF gene expression by quantitative real-time PCR; assay type: cell-based, human; settings: HepG-2, compared to untreated cells, mean ± SEM
[10] = selectivity index versus normal Wi-38 cells

Chain of MMP-9 (P14780 94-707): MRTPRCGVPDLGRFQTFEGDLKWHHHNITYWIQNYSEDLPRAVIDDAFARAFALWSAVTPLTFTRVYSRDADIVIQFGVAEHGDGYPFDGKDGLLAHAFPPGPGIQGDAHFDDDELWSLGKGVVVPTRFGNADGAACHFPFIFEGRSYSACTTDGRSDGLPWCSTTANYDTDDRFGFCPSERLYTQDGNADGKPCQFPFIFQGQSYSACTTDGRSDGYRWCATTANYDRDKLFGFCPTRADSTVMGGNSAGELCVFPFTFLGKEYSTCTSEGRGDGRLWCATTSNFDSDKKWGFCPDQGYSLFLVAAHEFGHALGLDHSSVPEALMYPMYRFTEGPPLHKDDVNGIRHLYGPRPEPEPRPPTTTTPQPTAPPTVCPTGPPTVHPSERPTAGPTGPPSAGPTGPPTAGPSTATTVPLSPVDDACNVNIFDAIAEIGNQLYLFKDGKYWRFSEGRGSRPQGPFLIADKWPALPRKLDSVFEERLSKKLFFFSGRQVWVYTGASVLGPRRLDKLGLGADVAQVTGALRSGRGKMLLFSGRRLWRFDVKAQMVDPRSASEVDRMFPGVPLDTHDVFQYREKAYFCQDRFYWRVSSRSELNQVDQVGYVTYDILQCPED
Chain of MMP-2 (P08253 110-446 limits assumed): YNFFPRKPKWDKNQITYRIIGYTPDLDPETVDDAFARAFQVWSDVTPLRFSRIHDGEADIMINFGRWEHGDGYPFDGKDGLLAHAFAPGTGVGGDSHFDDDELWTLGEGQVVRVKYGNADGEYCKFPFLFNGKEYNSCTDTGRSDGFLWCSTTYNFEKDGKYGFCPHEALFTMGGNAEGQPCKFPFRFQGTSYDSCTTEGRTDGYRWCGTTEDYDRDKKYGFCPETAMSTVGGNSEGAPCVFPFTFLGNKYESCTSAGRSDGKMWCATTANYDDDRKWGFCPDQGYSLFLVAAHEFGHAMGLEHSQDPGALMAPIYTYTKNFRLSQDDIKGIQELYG

| IC50 [1] | MMP-2/MMP-9 selectivity ([2]; SI = IC50 (MMP-2)/IC50 (MMP-9), text: folds) | IC50 ([2]; read-out: MMP-9 IC50) | SMILES | IC50 ([3]; Homo sapiens, WI-38, read-out: Wi-38 IC50) | EC100 ([3]; effective safe concentration at 100% cell viability, Wi-38, 72 h, mean ± SEM) | IC50 ([4]; Homo sapiens, MCF7, 72 h, read-out: MCF-7 IC50) | MCF-7 SI [4, 10] | selectivity index (SI) ([4]; stated for MCF-7 and HepG-2 together, versus Wi-38) | IC50 ([5]; Homo sapiens, HepG2, 72 h, read-out: HepG-2 IC50) | HepG-2 SI [5, 10] | Total % of the apoptotic population [6] | Total % of the apoptotic population [7] | VEGF relative fold change [8] | VEGF relative fold change [9] |
| --- | --- | --- | --- | --- | --- | --- | --- | --- | --- | --- | --- | --- | --- | --- |
| 0.299 µM | 1.08 | 0.277 µM | COc1ccc(S(=O)(=O)N(CC(=O)NO)CC(C)C)cc1 [NNGH, N-isobutyl-N-(4-methoxyphenylsulfonyl)glycyl hydroxamic acid] | – | – | – | – | – | – | – | – | – | – | – |
| – | – | – | O=c1c(O)c(-c2ccc(O)c(O)c2)oc2cc(O)cc(O)c12 [Qur, quercetin] | 294 ± 12.6 µM | 70.57 ± 0.950 µM | 35.3 ± 0.475 µM | 8.339 | ~8.5 | 34.32 ± 0.128 µM | 8.573 | 47.00 ± 1.83 % | 24.20 ± 0.895 % | 0.683 ± 0.029 | 0.708 ± 0.012 |
